Converted amounts (≈) assume the structure as drawn.

Holding throughout (format): functional, cell-based
Test [1] concerns A549. Nature of the test: In vitro antitumor activity against A-549 tumor cells. As to conditions: Homo sapiens. In short, it runs like this: (§1)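 Adherent lines (human lung A-549, colon HT-29, MEL-28) grown in EMEM/neaa with 5% FCS. Cells plated at 1×10^4 per well in 1 mL medium containing graded sample concentrations, with drug-free growth controls, in duplicate. Incubated 3 days at 37 °C, 5% CO2. Stained with 0.1% crystal violet, or trypsinized and Coulter-counted. IC50 taken from dose–response curves of growth relative to controls.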

For test [2], the system named is HT-29. Briefly: In vitro antitumor activity against HT-29 tumor cells. Conditions: Homo sapiens. In short, it runs like this:
as §1

Test [3] deals with SK-MEL-28. Briefly: In vitro antitumor activity against MEL-28 tumor cells. As to conditions: Homo sapiens. In a few lines: as §1
The subject of test [4] is P388. Briefly: In vitro antitumor activity against P-388 tumor cells. Conditions: Mus musculus. In a few lines: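 P-388 lymphoid neoplasm from DBA/2 mouse, grown in suspension in EMEM/neaa with 5% FCS. Seeded at 1×10^4 cells per well in 1 mL medium holding a range of sample concentrations, with drug-free controls, duplicate wells. Incubated 3 days at 37 °C, 5% CO2, 98% humidity. Cells counted by Coulter counter; IC50 read from dose–response curves of % growth versus untreated cultures.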

On to `C[C@@]12CCCC1C1C/C(=N\O)C3=CC(=O)CC[C@]3(C)C1CC2` (stereo partly specified), for which the IC50 in test [1], in test [2], in test [3] and in test [4] was 5 µg/mL (≈ 16.6 µM) throughout.
Regarding `CC[C@H](CCC(C)[C@H]1CCC2C3C/C(=N\O)C4=CC(=O)CC[C@]4(C)C3CC[C@@]21C)C(C)C` (stereo partly specified), the IC50 in test [1], in test [2], in test [3] and in test [4] was 10 µg/mL (≈ 22.6 µM) in each case.
Consider `CC(C)CCC[C@@H](C)C1CCC2C3C/C(=N\O)C4=C[C@@H](O)CC[C@]4(C)C3CC[C@@]21C` (stereo partly specified), for which the concentration for half-maximal inhibition (IC50) in test [1], in test [2], in test [3] and in test [4] was 10 µg/mL (≈ 24.1 µM) in each case.
In the case of `CC(C)CCCC(C)[C@H]1CCC2C3C/C(=N\O)C4=C[C@H](O)[C@H](O)C[C@]4(C)C3CC[C@@]21C` (stereo partly specified), the IC50 in test [1], in test [2], in test [3] and in test [4] was 1.25 µg/mL (≈ 2.9 µM) throughout.
In the case of `CC(C)CCCC(C)[C@H]1CCC2C3C/C(=N\O)C4=CC(=O)[C@H](O)C[C@]4(C)C3CC[C@@]21C` (stereo partly specified), the half-maximal inhibitory concentration (IC50) (commonly the point on the concentration scale where inhibition reaches its midpoint) worked out at 0.125 µg/mL (≈ 0.291 µM) in test [1], 0.25 µg/mL (≈ 0.582 µM) in test [2], 0.125 µg/mL (≈ 0.291 µM) in test [3] and 0.25 µg/mL (≈ 0.582 µM) in test [4].
For the molecule `CC(C)CCCC(C)[C@H]1CCC2C3C/C(=N\O)C4=CC(=O)[C@@H](O)C[C@]4(C)C3CC[C@@]21C` (stereo partly specified), the IC50 in test [1] came to 0.125 µg/mL (≈ 0.291 µM); in test [2] it was 0.25 µg/mL (≈ 0.582 µM); in test [3] it was 0.125 µg/mL (≈ 0.291 µM); in test [4], 0.25 µg/mL (≈ 0.582 µM).
In the case of `CC(C)[C@H](C)[C@@]1(C)C[C@@H]1[C@@H](C)C1CCC2C3C/C(=N\O)C4=CC(=O)CC[C@]4(C)C3CC[C@@]21C` (stereo partly specified), the 50% inhibitory concentration (IC50) in test [1], in test [2], in test [3] and in test [4] was 5 µg/mL (≈ 11 µM) in each case.
For the molecule `CC(C)CCCC(C)[C@H]1CCC2C3C/C(=N\O)C4=CC=CC[C@]4(C)C3CC[C@@]21C` (stereo partly specified), the IC50 in test [1], in test [2], in test [3] and in test [4] was 5 µg/mL (≈ 12.6 µM) throughout.
For the molecule `CC(C)CCCC(C)[C@H]1CCC2C3C/C(=N\O)C4=CC(=O)CC[C@]4(C)C3CC[C@@]21C` (stereo partly specified), the IC50 came out at 1.25 µg/mL (≈ 3.02 µM) in test [1], 1.25 µg/mL (≈ 3.02 µM) in test [2], 2.5 µg/mL (≈ 6.04 µM) in test [3] and 1.25 µg/mL (≈ 3.02 µM) in test [4].
In the case of `C[C@]12CCC(=O)C=C1/C(=N/O)CC1C2CC[C@]2(C)C(=O)CCC12` (stereo partly specified), the IC50 in test [1], in test [2], in test [3] and in test [4] was 5 µg/mL (≈ 15.9 µM) throughout.
Take `CC(C)CCCC(C)[C@H]1CCC2C3C/C(=N\O)C4=C[C@@H](O)[C@@H](O)C[C@]4(C)C3CC[C@@]21C` (stereo partly specified): the IC50 in test [1], in test [2], in test [3] and in test [4] was 1.25 µg/mL (≈ 2.9 µM) throughout.
In the case of `C[C@]12CCC(=O)C=C1/C(=N/O)CC1C2CC[C@@]2(C)C1CC[C@@H]2O` (stereo partly specified), the half-inhibitory concentration (IC50) in test [1], in test [2], in test [3] and in test [4] was 5 µg/mL (≈ 15.8 µM) in each case.
As for `CC(C)[C@H](C)[C@@]1(C)C[C@@H]1[C@@H](C)C1CCC2C3C/C(=N\O)C4=C[C@@H](O)CC[C@]4(C)C3CC[C@@]21C` (stereo partly specified), the IC50 in test [1], in test [2], in test [3] and in test [4] was 10 µg/mL (≈ 21.9 µM) in each case.
As to `CC(C)CCCC(C)[C@H]1CCC2C3C/C(=N\O)C4=CC(=O)C(O)=C[C@]4(C)C3CC[C@@]21C` (stereo partly specified), the IC50 was 0.125 µg/mL (≈ 0.292 µM) in test [1], 0.25 µg/mL (≈ 0.585 µM) in test [2], 0.125 µg/mL (≈ 0.292 µM) in test [3] and 0.5 µg/mL (≈ 1.17 µM) in test [4].

Values taken from ChEMBL document CHEMBL1134552, “Synthesis of cytotoxic 6E-hydroximino-4-ene steroids: structure/activity studies” (J Med Chem, 2001).
